# Measurements published in ChEMBL document CHEMBL1926614, “Substituted thiazoles V. synthesis and antitumor activity of novel thiazolo[2,3-b]quinazoline and pyrido[4,3-d]thiazolo[3,2-a]pyrimidine analogues” (2012).
# Columns and labels:
# Type in all cases: functional
# HOP-62 = assay: Growth inhibition of human HOP62 cells at 10 uM after 48 hrs by coulter counting; conditions: HOP-62, 48 h, read-out: GI
# Method in brief: (§1)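 Single-dose primary screen across the full NCI 60-cell-line panel. Stocks were made in DMSO and diluted in PBS to a final DMSO below 1%. Cultures at 6 × 10⁴ cells/ml were run in duplicate wells alongside PBS/DMSO vehicle controls at 37 °C in humidified 5% CO₂. Data were expressed as percent growth of treated cells.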
# ACHN = assay: Growth inhibition of human ACHN cells at 10 uM after 48 hrs by coulter counting; conditions: read-out: GI; method in brief: as §1
# NCI/ADR-RES = assay: Growth inhibition of human NCI/ADR-RES cells at 10 uM after 48 hrs by coulter counting; conditions: read-out: GI; method in brief: as §1
# CCRF-CEM = assay: Growth inhibition of human CCRF-CEM cells at 10 uM after 48 hrs by coulter counting; conditions: read-out: GI; method in brief: as §1
# U-251 = assay: Growth inhibition of human U251 cells at 10 uM after 48 hrs by coulter counting; conditions: U-251, 48 h, read-out: GI
# Method in brief: (§2)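 Single-dose screen in the NCI 60 human tumor cell line panel (nine subpanels). Compounds dissolved in DMSO and diluted in phosphate buffered saline, keeping final DMSO below 1%. Added in duplicate wells to cells at 6 × 10⁴ cells/ml. Controls held PBS and DMSO at matching dilutions. Incubated at 37 °C, humidified, 5% CO₂. Reported as percent growth of treated cells.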
# LOX IMVI = assay: Growth inhibition of human LOXIMVI cells at 10 uM after 48 hrs by coulter counting; conditions: read-out: GI; method in brief: as §1
# MOLT-4 = assay: Growth inhibition of human MOLT4 cells at 10 uM after 48 hrs by coulter counting; conditions: MOLT-4, 48 h, read-out: GI; method in brief: as §1
# CAKI-1 = assay: Growth inhibition of human Caki1 cells at 10 uM after 48 hrs by coulter counting; conditions: CAKI-1, 48 h, read-out: GI; method in brief: as §1
# NCI-H23 = assay: Growth inhibition of human NCI-H23 cells at 10 uM after 48 hrs by coulter counting; conditions: NCI-H23, 48 h, read-out: GI; method in brief: as §1
# SF-295 = assay: Growth inhibition of human SF295 cells at 10 uM after 48 hrs by coulter counting; conditions: SF-295, 48 h, read-out: GI; method in brief: as §1
# A498 = assay: Growth inhibition of human A498 cells at 10 uM after 48 hrs by coulter counting; conditions: A498, 48 h, read-out: GI; method in brief: as §1
# HT-29 = assay: Growth inhibition of human HT-29 cells at 10 uM after 48 hrs by coulter counting; conditions: HT-29, 48 h, read-out: GI; method in brief: as §1
# BT-549 = assay: Growth inhibition of human BT549 cells at 10 uM after 48 hrs by coulter counting; conditions: BT-549, 48 h, read-out: GI; method in brief: as §1
# SF-268 = assay: Growth inhibition of human SF268 cells at 10 uM after 48 hrs by coulter counting; conditions: SF-268, 48 h, read-out: GI; method in brief: as §1
# NCI-H226 = assay: Growth inhibition of human NCI-H226 cells at 10 uM after 48 hrs by coulter counting; conditions: NCI-H226, 48 h, read-out: GI; method in brief: as §1
# M14 = assay: Growth inhibition of human M14 cells at 10 uM after 48 hrs by coulter counting; conditions: M14, 48 h, read-out: GI; method in brief: as §1
# UACC-257 = assay: Growth inhibition of human UACC257 cells at 10 uM after 48 hrs by coulter counting; conditions: UACC-257, 48 h, read-out: GI; method in brief: as §2
# OVCAR-4 = assay: Growth inhibition of human OVCAR4 cells at 10 uM after 48 hrs by coulter counting; conditions: OVCAR-4, 48 h, read-out: GI; method in brief: as §1
# SK-MEL-2 = assay: Growth inhibition of human SK-MEL-2 cells at 10 uM after 48 hrs by coulter counting; conditions: SK-MEL-2, 48 h, read-out: GI; method in brief: as §1
# [1] = Growth inhibition of human NCI-322M cells at 10 uM after 48 hrs by coulter counting; conditions: read-out: GI; method in brief: as §1
# HCT-116 = assay: Growth inhibition of human HCT116 cells at 10 uM after 48 hrs by coulter counting; conditions: HCT-116, 48 h, read-out: GI; method in brief: as §1
# NCI-H522 = assay: Growth inhibition of human NCI-H522 cells at 10 uM after 48 hrs by coulter counting; conditions: NCI-H522, 48 h, read-out: GI; method in brief: as §1
# DU-145 = assay: Growth inhibition of human DU145 cells at 10 uM after 48 hrs by coulter counting; conditions: DU-145, 48 h, read-out: GI; method in brief: as §1
# SK-MEL-5 = assay: Growth inhibition of human SK-MEL-5 cells at 10 uM after 48 hrs by coulter counting; conditions: SK-MEL-5, 48 h, read-out: GI; method in brief: as §1
# RPMI-8226 = assay: Growth inhibition of human RPMI8226 cells at 10 uM after 48 hrs by coulter counting; conditions: RPMI-8226, 48 h, read-out: GI; method in brief: as §1
# IGROV-1 = assay: Growth inhibition of human IGROV1 cells at 10 uM after 48 hrs by coulter counting; conditions: IGROV-1, 48 h, read-out: GI; method in brief: as §1
# NCI-H460 = assay: Growth inhibition of human NCI-H460 cells at 10 uM after 48 hrs by coulter counting; conditions: NCI-H460, 48 h, read-out: GI; method in brief: as §1
# SK-MEL-28 = assay: Growth inhibition of human SK-MEL-28 cells at 10 uM after 48 hrs by coulter counting; conditions: SK-MEL-28, 48 h, read-out: GI; method in brief: as §1
# T47D = assay: Growth inhibition of human T47D cells at 10 uM after 48 hrs by coulter counting; conditions: read-out: GI; method in brief: as §2
# KM12 = assay: Growth inhibition of human KM12 cells at 10 uM after 48 hrs by coulter counting; conditions: KM12, 48 h, read-out: GI; method in brief: as §1
# UO-31 = assay: Growth inhibition of human UO31 cells at 10 uM after 48 hrs by coulter counting; conditions: UO-31, 48 h, read-out: GI; method in brief: as §2
# SNB-75 = assay: Growth inhibition of human SNB75 cells at 10 uM after 48 hrs by coulter counting; conditions: SNB-75, 48 h, read-out: GI; method in brief: as §1
# SNB-19 = assay: Growth inhibition of human SNB19 cells at 10 uM after 48 hrs by coulter counting; conditions: SNB-19, 48 h, read-out: GI; method in brief: as §1
# K562 = assay: Growth inhibition of human K562 cells at 10 uM after 48 hrs by coulter counting; conditions: K562, 48 h, read-out: GI; method in brief: as §1
# MDA-MB-435 = assay: Growth inhibition of human MDA-MB-435 cells at 10 uM after 48 hrs by coulter counting; conditions: MDA-MB-435, 48 h, read-out: GI; method in brief: as §1
# HCC 2998 = assay: Growth inhibition of human HCC2998 cells at 10 uM after 48 hrs by coulter counting; conditions: HCC 2998, 48 h, read-out: GI; method in brief: as §1
# SF-539 = assay: Growth inhibition of human SF539 cells at 10 uM after 48 hrs by coulter counting; conditions: SF-539, 48 h, read-out: GI; method in brief: as §1
# MCF7 = assay: Growth inhibition of human MCF7 cells at 10 uM after 48 hrs by coulter counting; conditions: MCF7, 48 h, read-out: GI; method in brief: as §1
# HL-60(TB) = assay: Growth inhibition of human HL-60(TB) cells at 10 uM after 48 hrs by coulter counting; conditions: HL-60, 48 h, read-out: GI
# Method in brief: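 Test compound was dissolved in DMSO and diluted in phosphate-buffered saline to a final DMSO level below 1%. Dilutions were plated in duplicate with cell culture at 6 × 10⁴ cells/ml. Vehicle controls held PBS and DMSO at matching dilutions. Incubation was at 37 °C, humidified, under 5% CO₂. Data were reported as percent growth of treated cells.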
# UACC-62 = assay: Growth inhibition of human UACC62 cells at 10 uM after 48 hrs by coulter counting; conditions: UACC-62, 48 h, read-out: GI; method in brief: as §2
# A549 = assay: Growth inhibition of human A549 cells at 10 uM after 48 hrs by coulter counting; conditions: A549, 48 h, read-out: GI; method in brief: as §1
# EKVX = assay: Growth inhibition of human EKVX cells at 10 uM after 48 hrs by coulter counting; conditions: read-out: GI; method in brief: as §1
smiles,measurement,setting,value
COc1ccc(/C=C2\CCCC3=C2N=C2SC=CN2C3c2ccc(OC)cc2)cc1 (stereo not drawn),inhibition of growth at 10 µM,HOP-62,> 10%
same,inhibition of growth at 10 µM,ACHN,> 10%
same,inhibition of growth at 10 µM,NCI/ADR-RES,> 10%
same,inhibition of growth at 10 µM,CCRF-CEM,> 10%
same,inhibition of growth at 10 µM,U-251,> 10%
same,inhibition of growth at 10 µM,LOX IMVI,> 10%
same,inhibition of growth at 10 µM,MOLT-4,14.4%
same,inhibition of growth at 10 µM,CAKI-1,11.3%
same,inhibition of growth at 10 µM,NCI-H23,> 10%
same,inhibition of growth at 10 µM,SF-295,> 10%
same,inhibition of growth at 10 µM,A498,> 10%
same,inhibition of growth at 10 µM,HT-29,> 10%
same,inhibition of growth at 10 µM,BT-549,> 10%
same,inhibition of growth at 10 µM,SF-268,> 10%
same,inhibition of growth at 10 µM,NCI-H226,21.6%
same,inhibition of growth at 10 µM,M14,18.8%
same,inhibition of growth at 10 µM,UACC-257,> 10%
same,inhibition of growth at 10 µM,OVCAR-4,15.4%
same,inhibition of growth at 10 µM,SK-MEL-2,> 10%
same,inhibition of growth at 10 µM,[1],> 10%
same,inhibition of growth at 10 µM,HCT-116,17.6%
same,inhibition of growth at 10 µM,NCI-H522,> 10%
same,inhibition of growth at 10 µM,DU-145,> 10%
same,inhibition of growth at 10 µM,SK-MEL-5,> 10%
same,inhibition of growth at 10 µM,RPMI-8226,21%
same,inhibition of growth at 10 µM,IGROV-1,> 10%
same,inhibition of growth at 10 µM,NCI-H460,> 10%
same,inhibition of growth at 10 µM,SK-MEL-28,> 10%
same,inhibition of growth at 10 µM,T47D,> 10%
same,inhibition of growth at 10 µM,KM12,> 10%
same,inhibition of growth at 10 µM,UO-31,32%
same,inhibition of growth at 10 µM,SNB-75,> 10%
same,inhibition of growth at 10 µM,SNB-19,> 10%
same,inhibition of growth at 10 µM,K562,> 10%
same,inhibition of growth at 10 µM,MDA-MB-435,15.4%
same,inhibition of growth at 10 µM,HCC 2998,> 10%
same,inhibition of growth at 10 µM,SF-539,> 10%
same,inhibition of growth at 10 µM,MCF7,> 10%
same,inhibition of growth at 10 µM,HL-60(TB),> 10%
same,inhibition of growth at 10 µM,UACC-62,> 10%
same,inhibition of growth at 10 µM,A549,> 10%
same,inhibition of growth at 10 µM,EKVX,12.5%
COc1ccc(/C=C2\CCCC3=C2N=C2SC=C(C)N2C3c2ccc(OC)c(OC)c2)cc1OC (stereo not drawn),inhibition of growth at 10 µM,ACHN,> 10%
same,inhibition of growth at 10 µM,NCI/ADR-RES,> 10%
same,inhibition of growth at 10 µM,CCRF-CEM,> 10%
same,inhibition of growth at 10 µM,U-251,> 10%
same,inhibition of growth at 10 µM,LOX IMVI,> 10%
same,inhibition of growth at 10 µM,MOLT-4,> 10%
same,inhibition of growth at 10 µM,CAKI-1,> 10%
same,inhibition of growth at 10 µM,NCI-H23,> 10%
same,inhibition of growth at 10 µM,SF-295,> 10%
same,inhibition of growth at 10 µM,A498,> 10%
same,inhibition of growth at 10 µM,HT-29,> 10%
same,inhibition of growth at 10 µM,BT-549,> 10%
same,inhibition of growth at 10 µM,SF-268,> 10%
same,inhibition of growth at 10 µM,NCI-H226,10.5%
same,inhibition of growth at 10 µM,M14,> 10%
same,inhibition of growth at 10 µM,UACC-257,> 10%
same,inhibition of growth at 10 µM,OVCAR-4,> 10%
same,inhibition of growth at 10 µM,SK-MEL-2,> 10%
same,inhibition of growth at 10 µM,[1],> 10%
same,inhibition of growth at 10 µM,HCT-116,> 10%
same,inhibition of growth at 10 µM,NCI-H522,> 10%
same,inhibition of growth at 10 µM,DU-145,> 10%
same,inhibition of growth at 10 µM,SK-MEL-5,> 10%
same,inhibition of growth at 10 µM,RPMI-8226,> 10%
same,inhibition of growth at 10 µM,IGROV-1,> 10%
same,inhibition of growth at 10 µM,NCI-H460,> 10%
same,inhibition of growth at 10 µM,SK-MEL-28,> 10%
same,inhibition of growth at 10 µM,T47D,> 10%
same,inhibition of growth at 10 µM,KM12,> 10%
same,inhibition of growth at 10 µM,UO-31,> 10%
same,inhibition of growth at 10 µM,SNB-75,> 10%
same,inhibition of growth at 10 µM,SNB-19,> 10%
same,inhibition of growth at 10 µM,K562,> 10%
same,inhibition of growth at 10 µM,MDA-MB-435,> 10%
same,inhibition of growth at 10 µM,HCC 2998,> 10%
same,inhibition of growth at 10 µM,SF-539,> 10%
same,inhibition of growth at 10 µM,MCF7,> 10%
same,inhibition of growth at 10 µM,HL-60(TB),> 10%
same,inhibition of growth at 10 µM,UACC-62,> 10%
same,inhibition of growth at 10 µM,A549,> 10%
same,inhibition of growth at 10 µM,EKVX,11.4%
